Shown are actives, neighbours in structure and some others; about 1.7% of the full set was active somewhere.
SUMO1 PPI mod: modulators of human SUMO1-mediated protein-protein interactions | SUMO1 binding to a labelled peptide, TR-FRET, 1 h | P63165 | inhibition, % at 20 µM | 360,000 tested, 0.33% active; in the data active means inhibition above about 37%
Target sequence (P63165 whole entry, looked up): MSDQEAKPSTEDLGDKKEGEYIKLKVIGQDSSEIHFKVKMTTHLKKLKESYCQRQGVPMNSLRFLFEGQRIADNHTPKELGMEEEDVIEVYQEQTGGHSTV
DNMT1 block: blocks human DNA methyltransferase DNMT1 | P26358 | DNMT1 molecular beacon, Hinp1I cleavage, fluorescence | inhibition (reported as % activation of signal), % at 10 µM | 360,000 tested, 0.83% active | AID 588458; in the data active means inhibition above about 50%
LMPTP block: LMPTP (human) inhibition; P24666; 360,000 tested, 0.22% active; AID 651560; inhibition, % at 20 µM; recombinant LMPTP-A, OMFP fluorogenic substrate, fluorescence intensity;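 active means compounds that cut the enzyme signal by at least half of the control window in the single-dose screen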;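 further: plate controls were DMSO wells with enzyme plus substrate for no effect and substrate without enzyme for full effect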
Target sequence (P24666 whole entry, looked up): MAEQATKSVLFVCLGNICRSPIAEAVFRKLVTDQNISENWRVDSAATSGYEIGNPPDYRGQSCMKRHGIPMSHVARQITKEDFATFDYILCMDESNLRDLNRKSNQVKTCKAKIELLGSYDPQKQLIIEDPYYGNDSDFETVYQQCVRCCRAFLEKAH
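Material: LMPTP-A; amount: 0.625 nM enzyme; doses: single 20 µM dose; times: reaction 50 min, room temperature, dark; technique: fluorescence intensity of OMFP turnover product; benchmarks: no-enzyme and uninhibited controls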
STEP inh: inhibitors of human striatal-enriched phosphatase STEP; inhibition, % at 20 µM; recombinant STEP, OMFP fluorogenic substrate, fluorescence; P54829; 360,000 tested, 0.25% active;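 active means inhibition at 20 µM, scaled per plate between control wells, above about 37%, limit read from the data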;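 further: 0% = DMSO with enzyme and substrate and 100% = substrate only without enzyme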
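material = STEP tyrosine phosphatase | reagent = fluorogenic phosphatase substrate OMFP at 25 µM final | doses = single compound dose of 20 µM, 1% DMSO final | schedule = 20 min reaction, room temperature, in the dark | measured by = fluorescence, 480/540 nm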
Scp-1 inhibitor: blocks human Scp-1 phosphatase activity. Recombinant Scp1, phosphopeptide, malachite green phosphate absorbance. 340,000 tested, 0.88% active. inhibition, % at 20 µM;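 active means inhibition above about 50% at 20 µM, limit read from the data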;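 further: plate controls were DMSO wells with enzyme for no effect and wells lacking enzyme for full effect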
Target sequence (Q9GZU7 76-261 limits assumed): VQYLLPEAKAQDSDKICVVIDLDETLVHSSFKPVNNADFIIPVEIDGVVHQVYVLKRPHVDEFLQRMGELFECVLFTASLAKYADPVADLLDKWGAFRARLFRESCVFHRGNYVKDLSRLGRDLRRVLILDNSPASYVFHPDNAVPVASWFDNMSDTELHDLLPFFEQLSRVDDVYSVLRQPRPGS
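Test system: SCP-1 phosphatase catalytic domain, residues 76-261 | Compound dosing: One concentration, 20 µM, with 1.0% DMSO | Schedule: 45 min room-temperature reaction, 5 min colour, 30 min stabiliser | Detection: Absorbance at 630 nm | Read-out basis: % inhibition of SCP-1 phosphate liberation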
CASP6 VEID inh: inhibitors of human caspase-6; P55212; purified caspase-6, Z-VEID-R110 cleavage fluorescence; inhibition, % at 12.5 µM; 350,000 tested, 0.53% active;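 active means mean inhibition across replicates at least about 35%, with every replicate also reaching that limit, limit read from the data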;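 further: 0% = median of neutral control wells and 100% = no fluorescence left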
Scp-1 conf: Scp-1 (human) inhibition, single-dose confirmed. shares compounds with Scp-1 inhibitor. recombinant SCP-1 catalytic domain, phosphate release, malachite green absorbance. inhibition, % at 20 µM. 2,500 tested, 61% active. AID 540281;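 further: plate controls were DMSO with enzyme for no effect and buffer wells lacking enzyme for full effect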
MG interference: counter-screen for Scp-1 inhibitors: colorimetric interference; 2,500 tested, under 10 active; Colorimetric interference counterscreen, malachite green absorbance 630 nm; shares compounds with Scp-1 inhibitor; AID 540313; apparent inhibition (interference), % at 20 µM;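 further: compounds added after enzyme reaction finished so only phosphate colour detection is probed; plate controls were DMSO wells with completed Scp-1 reaction for no effect and substrate wells lacking enzyme for full effect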
Scp1 DSF: validation of human Scp-1 inhibitors by thermal shift binding; thermal shift relative to vanadate control, % at 40 µM; 1,500 tested, 25% active; Recombinant SCP1, Sypro Orange thermal shift Tm; shares compounds with Scp-1 inhibitor;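 active means substances whose mean melting-temperature shift, as a percentage of the reference inhibitor's shift, reaches about 5.3%, limit read from the data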;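 further: 0% = Tm of DMSO wells and 100% = Tm with sodium orthovanadate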
The depositor's hits bear a star; . = no result shown.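 How the source made its calls, unless noted: active means inhibition of at least 30% at 20 µM; inactive means the rest.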

SMILES	SUMO1 PPI mod	DNMT1 block	LMPTP block	STEP inh	Scp-1 inhibitor	CASP6 VEID inh	Scp-1 conf	MG interference	Scp1 DSF
COc1ccc(NC(=O)c2cc3c(COC(C)=O)cnc(C)c3oc2=Nc2cccc(C(=O)O)c2)c(OC)c1	12.0	36.0	18.8	98.3*	89.4*	12.9	63.9*	-14.2	5.2
CC(C)NC(=O)C(=O)Nc1ccc2c(c1)N(S(=O)(=O)c1cccs1)CCC2	-2.8	-3.7	0.5	-0.6	-11.8	2.0	.	.	.
CC(=O)c1ccc(NC(=O)CCc2nc3sc4c(c3c(=O)[nH]2)CCCC4)cc1	-1.3	17.4	8.4	4.2	51.8*	5.6	65.1*	-21.3	-0.2
O=C1CC2CCCN2C=C1I (stereo unspecified)	-30.4	-0.1	-3.1	-2.7	96.5*	-63.0	86.8*	-11.5	-22.9
Cc1ccc(-c2c(C#N)c(N)n3c(nc4ccccc43)c2C#N)cc1	-9.1	-12.4	18.8	11.8	56.6*	.	14.0	-19.5	.
CCOC(=O)NC(=O)/C(C#N)=N\Nc1cccc(Cl)c1	-14.1	-0.7	-1.5	-2.5	-5.8	-0.6	.	.	.
CC(=O)c1cc2c(cc1N/C(=N/S(=O)(=O)c1ccc(Br)cc1)c1ccccc1)OCO2	-8.1	19.3	4.6	0.9	-3.5	-5.2	.	.	.
Cn1nccc1C(=O)N/N=C/c1c(O)ccc2ccccc12	-6.2	-1.1	1.0	-0.8	0.3	1.7	.	.	.
COc1ccc([C@H]2CC(=O)C=C(c3ccnc4ccc(Cl)cc34)C2)cc1	-15.4	-6.4	2.3	-0.7	59.1*	-0.3	-3.8	-5.2	.
COc1ccc(C(CNS(=O)(=O)c2ccc(NC(C)=O)c(OC)c2)N2CCCCC2)cc1 (stereo unspecified)	-5.8	4.1	0.1	-0.3	50.2*	-3.0	-16.0	-17.5	.
CCCCNC(=O)c1nn2cc(Br)cnc2c1Br	.	.	.	.	20.4	6.5	.	.	.
COc1cccc(/C=C(/C#N)c2ccc(F)cc2)c1OCc1cccc(C(=O)O)c1	-8.3	1.0	0.5	-0.2	15.5	.	.	.	.
CCOC(=O)C(C(=O)Nc1ccccn1)C1CCCCC1 (stereo unspecified)	-2.5	-1.8	-0.3	4.2	50.3*	.	76.7*	-10.1	-3.9
CCOc1ccccc1OCCOc1ccc(F)cc1	0.1	-1.9	0.4	4.4	-17.1	.	.	.	.
Cc1cc(C(=O)N/N=C/c2ccc(-c3ccccc3Cl)o2)n[nH]1	0.1	35.9	15.5	10.3	60.0*	-4.1	57.6*	-16.7	-7.6
COc1ccc(C(CC(=O)N2CCCC2)c2c(OC)cc(OC)c3c(-c4ccccc4)cc(=O)oc23)cc1 (stereo unspecified)	2.5	93.8*	15.1	6.6	66.9*	.	59.0*	-8.7	-21.3
C[N+]1(CC2COC3(CCCCC3)O2)CCCC1 (stereo unspecified)	-1.6	-1.0	-1.8	-3.1	61.4*	2.4	0.2	-1.9	.
Cc1cc(C)nc(SCC(=O)NNS(=O)(=O)c2ccc(C#N)cc2)n1	15.2	15.6	-0.7	1.3	54.5*	33.8	62.0*	3.1	-4.3
COc1ccc(CNC(=O)c2c(-c3cc(Cl)c(OC)c(Cl)c3)noc2C)cc1	2.6	14.6	1.7	-1.5	-18.2	0.0	.	.	.
COc1ccc(OC)c(-c2c3cc(O)c(=O)cc-3oc3cc(O)c(O)cc23)c1	25.0	149.6*	77.6*	16.4	68.2*	.	.	.	.
O=C(O)C[C@H]1C[C@H]2c3cc(NS(=O)(=O)c4ccc(F)cc4)ccc3O[C@H]2[C@@H](CO)O1	.	.	.	.	.	3.3	.	.	.
COc1ccc(CCNC(C(=O)Nc2cc(C)cc(C)c2)c2ccccc2)cc1 (stereo unspecified)	1.8	-2.9	3.9	0.2	54.1*	-2.0	-9.0	-5.4	.
O=C(Nc1ccc2ncccc2c1)c1ccccc1	-1.9	2.0	-1.7	-1.3	10.5	1.4	.	.	.
